Measured values from ChEMBL document CHEMBL1909503, “Protective effects of luteolin against apoptotic liver damage induced by D-galactosamine/lipopolysaccharide in mice” (2011).
Active and inactive are the calls of the source. The rule behind the calls is not given here.

Legend:
Mus musculus [1] = experiment: Hepatoprotective activity in ICR mouse assessed as reduction in GalN/LPS-induced mortality at 200 mg/kg, ip administered 1 hr prior to GalN/LPS challenge measured after 24 hrs of GalN/LPS injection; assay type: functional, organism-based; set-up: dose 200 mg/kg; scale not given: the % may be the effect or the level left
Method in brief: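 Male ICR mice (25–30 g), fasted overnight with water ad libitum. Pretreatment ip, suspended in 10% Tween 80–saline, 1 h before ip GalN (700 mg/kg) plus E. coli 026:B6 LPS (10 μg/kg) in PBS. Survival monitored for 24 h after GalN/LPS; 15 mice per group.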

Mus musculus [2] = experiment: Hepatoprotective activity in GalN/LPS -stimulated ICR mouse assessed as suppression of cytochrome c level at 200 mg/kg, ip administered 1 hr prior to GalN/LPS challenge measured after 8 hrs of GalN/LPS injection by Western blotting; assay type: functional, organism-based; set-up: dose 200 mg/kg
Method in brief: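 Male ICR mice; compound in 10% Tween 80–saline ip 1 h before ip GalN 700 mg/kg/LPS 10 μg/kg; liver taken 8 h later. Cytosolic fraction prepared by NE-PER extraction. 50 μg cytosolic protein run on 12% SDS-PAGE, blotted to nitrocellulose, blocked with 5% nonfat milk/PBS, probed 1 h at room temperature with monoclonal anti-cytochrome c, β-actin as reference, HRP secondary. 8–10 mice per group.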

Mus musculus [3] = experiment: Hepatoprotective activity in GalN/LPS -stimulated ICR mouse assessed as decrease in caspase-8 activity at 200 mg/kg, ip administered 1 hr prior to GalN/LPS challenge measured after 8 hrs of GalN/LPS injection relative to control; assay type: functional; set-up: scale not given: the % may be the effect or the level left; conditions: route intraperitoneal
Method in brief: (§1)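 Liver taken 8 h after GalN (700 mg/kg)/LPS (10 μg/kg) ip, homogenized in 25 mM Tris, 5 mM MgCl2, 1 mM EGTA with protease inhibitors; 40000g supernatant, 10 mM DTT added. 30 μg protein preincubated 15 min at room temperature in HEPES/EDTA/NaCl/Triton/DTT buffer, then 200 μM peptide substrate (DEVD for caspase-3, IETD for caspase-8) at 37 °C; fluorescence (400/490 nm) read at 120 min; expressed as % of control.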

Mus musculus [4] = experiment: Hepatoprotective activity in GalN/LPS -stimulated ICR mouse assessed as suppression of TRADD expression level at 200 mg/kg, ip administered 1 hr prior to GalN/LPS challenge measured after 3 hrs of GalN/LPS injection by Western blotting; assay type: functional, organism-based; set-up: dose 200 mg/kg
Method in brief: (§2)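 Male ICR mice (25–30 g), fasted overnight, water ad libitum. Compound suspended in 10% Tween 80–saline, given ip 1 h before ip GalN (700 mg/kg) plus E. coli 026:B6 LPS (10 μg/kg) in PBS. Liver homogenized in lysis buffer; 10 μg protein per lane on 10% SDS-PAGE, semidry transfer to nitrocellulose, blocked in 5% skim milk/TBS. Overnight 4 °C primary antibody; β-actin reference. 8–10 mice per group.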

Mus musculus [5] = experiment: Hepatoprotective activity in GalN/LPS -stimulated ICR mouse assessed as decrease in Bid expression level at 200 mg/kg, ip administered 1 hr prior to GalN/LPS challenge measured after 3 hrs of GalN/LPS injection by Western blotting; assay type: functional, organism-based; set-up: dose 200 mg/kg; method in brief: as §2
Mus musculus [6] = experiment: Hepatoprotective activity in GalN/LPS -stimulated ICR mouse assessed as decrease in caspase-3 activity at 200 mg/kg, ip administered 1 hr prior to GalN/LPS challenge measured after 8 hrs of GalN/LPS injection relative to control; assay type: functional; set-up: scale not given: the % may be the effect or the level left; conditions: route intraperitoneal; method in brief: as §1
Mus musculus [7] = experiment: Hepatoprotective activity in GalN/LPS -stimulated ICR mouse assessed as reduction in phosphorylated JNK p-46 expression level at 200 mg/kg, ip administered 1 hr prior to GalN/LPS challenge measured after 3 hrs of GalN/LPS injection by Western blotting; assay type: functional, organism-based; set-up: dose 200 mg/kg; method in brief: as §2
Mus musculus [8] = experiment: Hepatoprotective activity in GalN/LPS -stimulated ICR mouse assessed as decrease in ratio of phosphorylated BimL protein expression level at 200 mg/kg, ip administered 1 hr prior to GalN/LPS challenge measured after 3 hrs of GalN/LPS injection by Western blotting; assay type: functional, organism-based; set-up: dose 200 mg/kg; method in brief: as §2
Mus musculus [9] = experiment: Hepatoprotective activity in GalN/LPS -stimulated ICR mouse assessed as reduction in phosphorylated JNK p-54 expression level at 200 mg/kg, ip administered 1 hr prior to GalN/LPS challenge measured after 3 hrs of GalN/LPS injection by Western blotting; assay type: functional, organism-based; set-up: dose 200 mg/kg; method in brief: as §2
Mus musculus [10] = experiment: Hepatoprotective activity in GalN/LPS -stimulated ICR mouse assessed as decrease in Bax expression level at 200 mg/kg, ip administered 1 hr prior to GalN/LPS challenge measured after 3 hrs of GalN/LPS injection by Western blotting; assay type: functional, organism-based; set-up: dose 200 mg/kg; method in brief: as §2
Mus musculus [11] = experiment: Hepatoprotective activity in GalN/LPS-stimulated ICR mouse assessed as decrease in ratio of phosphorylated Bim EL protein expression level at 200 mg/kg, ip administered 1 hr prior to GalN/LPS challenge measured after 3 hrs of GalN/LPS injection by Western blotting; assay type: functional, organism-based; set-up: dose 200 mg/kg; method in brief: as §2
Mus musculus [12] = experiment: Hepatoprotective activity in GalN/LPS -stimulated ICR mouse assessed as decrease in serum alanine amino transferase level at 200 mg/kg, ip administered 1 hr prior to GalN/LPS challenge measured after 8 hrs of GalN/LPS injection; assay type: functional; conditions: route intraperitoneal
Method in brief: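 Fasted male ICR mice given compound ip in 10% Tween 80–saline 1 h before ip GalN (700 mg/kg)/LPS (10 μg/kg) in PBS. Blood sampled 8 h after challenge; serum ALT measured with an automatic analyzer, reported in U/L. 8–10 mice per group.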

Mus musculus [13] = experiment: Hepatoprotective activity in GalN/LPS -stimulated ICR mouse assessed as decrease in serum TNFalpha level at 200 mg/kg, ip administered 1 hr prior to GalN/LPS challenge measured after 1 hr of GalN/LPS injection by ELISA; assay type: functional; conditions: route intraperitoneal
Method in brief: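 Male ICR mice dosed ip (10% Tween 80–saline) 1 h before ip GalN 700 mg/kg plus LPS 10 μg/kg. Serum TNF-α quantified 1 h after challenge by mouse ELISA kit following kit instructions. 8–10 mice per group.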

Mus musculus [14] = experiment: Hepatoprotective activity in ip dosed ICR mouse assessed as reduction in GalN/LPS-induced mortality at 200 mg/kg, ip administered 1 hr prior to GalN/LPS challenge measured after 24 hrs of GalN/LPS injection; assay type: functional, organism-based; set-up: dose 200 mg/kg
Method in brief: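 15 male ICR mice per group received compound (25–200 mg/kg) in 10% Tween 80–saline ip 1 h before ip GalN 700 mg/kg plus E. coli 026:B6 LPS 10 μg/kg in PBS; survival monitored over 24 h after challenge.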

Mus musculus [15] = experiment: Hepatoprotective activity in GalN/LPS -stimulated ICR mouse assessed as reduction in number of apoptotic hepatocytes at 200 mg/kg, ip administered 1 hr prior to GalN/LPS by TUNEL assay; assay type: functional, organism-based; set-up: dose 200 mg/kg; conditions: Hepatocyte
Method in brief: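 Liver sections from male ICR mice pretreated ip 1 h before GalN (700 mg/kg)/LPS (10 μg/kg). Apoptotic hepatocytes detected with an in situ TUNEL kit; TUNEL-positive cells counted microscopically across 200 histological fields.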

For SILYMARIN, the Activity (Mus musculus [1]) was 13.3%.

In the case of `O=c1cc(-c2ccc(O)c(O)c2)oc2cc(O)cc(O)c12` [LUTEOLIN], the inhibition (Mus musculus [2]) is reported as “Active”, the Activity (Mus musculus [3]) is reported as 176.8% and the inhibition (Mus musculus [4]) is reported as “Active”. For the same compound, the inhibition (Mus musculus [5]) was “Active”, the Activity (Mus musculus [6]) was 251.7% and the inhibition (Mus musculus [7]) was “Active”. For the same compound, the inhibition (Mus musculus [8]) was “Active”, the inhibition (Mus musculus [9]) was “Active” and the inhibition (Mus musculus [10]) was “Active”. The inhibition (Mus musculus [11]) was “Active”, the Activity (Mus musculus [12]) was 1059 U/L and the Activity (Mus musculus [13]) was 574.2 pg/mL. For the same compound, the Activity (Mus musculus [14]) was “Dose-dependent effect” and the Activity (Mus musculus [15]) was “Active”.
